We go through six compounds from ChEMBL document CHEMBL1124865, “Synthesis and biological evaluation of a series of parenteral 3'-quaternary ammonium cephalosporins” (J Med Chem, 1990).

Usually ED50 stands for the midpoint of the dose-response relation.

Format in all cases: functional
The test system of assay [1] is Streptococcus pyogenes. The assay can be described thus: Antibacterial activity against Streptococcus pyogenes. The conditions noted are these: Streptococcus pyogenes; read-out: MIC.
Assay [2] concerns Staphylococcus aureus. In words: In vivo efficacy against Staphylococcus aureus infections in mice.
For assay [3], the system named is Serratia marcescens. In words: Antibacterial activity against Serratia marcescens SE3.
For assay [4], the system named is Streptococcus pneumoniae. In words: Antibacterial activity against Streptococcus pneumoniae. The conditions noted are these: Streptococcus pneumoniae; read-out: MIC.
The subject of assay [5] is Pseudomonas aeruginosa. In words: Antibacterial activity against Pseudomonas aeruginosa PS18.
The subject of assay [6] is Klebsiella pneumoniae. In words: microbe, parasite or virus in culture.
The subject of assay [7] is Escherichia coli. In words: Antibacterial activity against Escherichia coli TEM. As to conditions: Escherichia coli; read-out: MIC.
The test system of assay [8] is Escherichia coli. In words: Antibacterial activity against Escherichia coli EC14.
Assay [9] has as its system Enterobacter cloacae. In words: Antibacterial activity against Enterobacter cloacae 265A.
In assay [10] the test system is Staphylococcus aureus. In words: In vivo efficacy against Staphylococcus aureus infected mice treated at 1 hr and 5 hr post infection.
Assay [11] concerns Klebsiella pneumoniae. In words: Antibacterial activity against Klebsiella pneumoniae X26.
For assay [12], the system named is Pseudomonas aeruginosa. The assay can be described thus: Antibacterial activity against Pseudomonas aeruginosa X528.
The subject of assay [13] is Pseudomonas aeruginosa. The assay can be described thus: In vivo efficacy against Pseudomonas aeruginosa infected mice treated at 1 hr and 5 hr post infection. As to conditions: Pseudomonas aeruginosa; read-out: ED50.
Assay [14] has as its system Escherichia coli. The assay can be described thus: In vivo efficacy against Escherichia coli infected mice treated at 1 hr and 5 hr post infection. As to conditions: Escherichia coli; read-out: ED50.
Assay [15] relates to Staphylococcus aureus. In words: Antibacterial activity against penicillin G resistance Staphylococcus aureus.
Assay [16] concerns Escherichia coli. The assay can be described thus: In vivo efficacy against Escherichia coli infections in mice. As to conditions: Escherichia coli; read-out: MIC.
The test system of assay [17] is Enterococcus faecium. In words: Antibacterial activity against Enterococcus faecium. As to conditions: Enterococcus faecium; read-out: MIC.
Assay [18] relates to Enterobacter cloacae. The assay can be described thus: Antibacterial activity against Enterobacter cloacae EB5. The conditions noted are these: Enterobacter cloacae; read-out: MIC.
Assay [19] relates to Pseudomonas aeruginosa. The assay can be described thus: In vivo efficacy against Pseudomonas aeruginosa infections in mice. The conditions noted are these: Pseudomonas aeruginosa; read-out: MIC.
In assay [20] the test system is Staphylococcus aureus. In words: Antibacterial activity against penicillin G susceptible Staphylococcus aureus.
In assay [21] the test system is Escherichia coli. The assay can be described thus: In vitro relative hydrolysis rate against Escherichia coli IIIa. In a few lines: (§1)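 Spectrophotometric hydrolysis at 265 nm, substrate exposed to partially purified cell-free β-lactamase preparations; rate expressed as percentage of the cephaloridine rate.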
The subject of assay [22] is Enterobacter cloacae. The assay can be described thus: In vitro relative hydrolysis rate against Enterobacter Ia. The procedure, abridged:
as §1

The subject of assay [23] is Klebsiella pneumoniae. The assay can be described thus: In vitro relative hydrolysis rate against Klebsiella IV. The procedure, abridged: as §1
Assay [24] concerns Staphylococcus aureus. In words: In vitro relative hydrolysis rate against Staphylococcus aureus. In a few lines:
as §1

The test system of assay [25] is Pseudomonas aeruginosa. In words: In vitro relative hydrolysis rate against Pseudomonas Id. The procedure, abridged:
as §1

For assay [26], the species on record is Cavia porcellus. In words: In vitro relative anticholinergic potential in isolated guinea pig trachea. The procedure, abridged:
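Guinea pig trachea in Krebs' solution at 37.5 °C, 95% O2/5% CO2, pH 7.4, 2 g resting tension. Cumulative carbachol log dose-response curve (3-fold steps) run before and 30 min after adding antagonist at 1 mM. […] Tukey test on log2 dose ratios.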

Setting [27] is: Staphylococcus aureus, read-out: MIC.
[28] abbreviates: Serratia marcescens, read-out: MIC.
The mark [29] stands for this setting: Pseudomonas aeruginosa, read-out: MIC.
Setting [30] is: Klebsiella pneumoniae, read-out: MIC.
The mark [31] stands for this setting: Escherichia coli, read-out: MIC.
Setting [32] is: Enterobacter cloacae, read-out: MIC.
Setting [33] is: Staphylococcus aureus, read-out: ED50.

Each structure is given as a SMILES string. Converted amounts (≈) assume the structure as drawn.

In the case of `CO/N=C(\C(=O)N[C@@H]1C(=O)N2C(C(=O)[O-])=C(C[n+]3cccc4ccc(O)cc43)CS[C@H]12)c1csc(N)n1`, the MIC in assay [1] stood at 0.03 mg/L (≈ 0.0555 µM); in [2] (setting [27]), 4 mg/L (≈ 7.4 µM); in [3] (setting [28]) it was 0.5 mg/L (≈ 0.925 µM); in [4], 0.06 mg/L (≈ 0.111 µM); in [5] (setting [29]), 32 mg/L (≈ 59.2 µM); in assay [6] (setting [30]), 4 mg/L (≈ 7.4 µM). The MIC turned out to be 0.125 mg/L (≈ 0.231 µM) in [7]; 0.06 mg/L (≈ 0.111 µM) in assay [8] (setting [31]); 8 mg/L (≈ 14.8 µM) in assay [9] (setting [32]); 0.03 mg/L (≈ 0.0555 µM) in [11] (setting [30]); 16 mg/L (≈ 29.6 µM) in [12] (setting [29]); 8 mg/L (≈ 14.8 µM) in [15] (setting [27]). The MIC was 0.06 mg/L (≈ 0.111 µM) in assay [16]; > 128 mg/L in assay [17]; 0.25 mg/L (≈ 0.462 µM) in assay [18]; 16 mg/L (≈ 29.6 µM) in assay [19]; 4 mg/L (≈ 7.4 µM) in [20] (setting [27]). In addition, the results for the ED50 in [10] (setting [33]), in [13] and in assay [14] were 4 mg/kg, > 50 mg/kg and 0.05 mg/kg, respectively.
For the compound `CO/N=C(\C(=O)N[C@@H]1C(=O)N2C(C(=O)[O-])=C(C[n+]3ccc4ccccc4c3)CS[C@H]12)c1csc(N)n1`, the Hydrolysis rate amounted to 0.2 in [21]; 0.3 in assay [22]; 2.8 in [23]; 9.3 in [24]; 0.1 in [25]. For the same compound, the MIC in [1] was < 0.008 mg/L; in [2] (setting [27]) it was 1 mg/L (≈ 1.91 µM); in assay [3] (setting [28]), 0.06 mg/L (≈ 0.114 µM); in [4] it was 0.015 mg/L (≈ 0.0286 µM); in [5] (setting [29]), 4 mg/L (≈ 7.63 µM); in assay [6] (setting [30]), 2 mg/L (≈ 3.81 µM). The MIC was found to be 0.03 mg/L (≈ 0.0572 µM) in assay [7]; 0.015 mg/L (≈ 0.0286 µM) in [8] (setting [31]); 8 mg/L (≈ 15.3 µM) in assay [9] (setting [32]); 0.015 mg/L (≈ 0.0286 µM) in [11] (setting [30]); 2 mg/L (≈ 3.81 µM) in [12] (setting [29]); 1 mg/L (≈ 1.91 µM) in [15] (setting [27]). The MIC came out at 0.015 mg/L (≈ 0.0286 µM) in assay [16]; 128 mg/L (≈ 244 µM) in assay [17]; 0.06 mg/L (≈ 0.114 µM) in [18]; 8 mg/L (≈ 15.3 µM) in assay [19]; 1 mg/L (≈ 1.91 µM) in assay [20] (setting [27]). In addition, the values for the ED50 in [10] (setting [33]), in [13] and in assay [14] were 0.4 mg/kg, 9 mg/kg and 0.04 mg/kg, respectively.
Regarding `CO/N=C(\C(=O)N[C@@H]1C(=O)N2C(C(=O)[O-])=C(C[n+]3ccc(C(N)=S)cc3)CS[C@H]12)c1csc(N)n1`, the MIC is < 0.008 mg/L in assay [1]; 1 mg/L (≈ 1.87 µM) in [2] (setting [27]); 0.06 mg/L (≈ 0.112 µM) in assay [3] (setting [28]); 0.015 mg/L (≈ 0.0281 µM) in assay [4]; 2 mg/L (≈ 3.75 µM) in assay [5] (setting [29]); 8 mg/L (≈ 15 µM) in assay [6] (setting [30]). For the same compound, the MIC turned out to be 0.03 mg/L (≈ 0.0562 µM) in assay [7]; 0.03 mg/L (≈ 0.0562 µM) in assay [8] (setting [31]); 8 mg/L (≈ 15 µM) in [9] (setting [32]); 0.03 mg/L (≈ 0.0562 µM) in assay [11] (setting [30]); 1 mg/L (≈ 1.87 µM) in assay [12] (setting [29]); 2 mg/L (≈ 3.75 µM) in assay [15] (setting [27]). The MIC in assay [16] is 0.03 mg/L (≈ 0.0562 µM); in assay [17], > 128 mg/L; in [18], 0.125 mg/L (≈ 0.234 µM); in [19] it was 8 mg/L (≈ 15 µM); in [20] (setting [27]), 1 mg/L (≈ 1.87 µM). The figures for the ED50 in assay [10] (setting [33]), in [13] and in [14] were 1.4 mg/kg, 7.2 mg/kg and < 0.16 mg/kg, respectively.
For `CO/N=C(\C(=O)N[C@@H]1C(=O)N2C(C(=O)[O-])=C(C[n+]3cc(C)cc(C)c3)CS[C@H]12)c1csc(N)n1`, the Hydrolysis rate came to 0.5 in [21]; 0.1 in assay [22]; 1.5 in assay [23]; 6.1 in assay [24]; 0.1 in assay [25]. The MIC was < 0.008 mg/L in [1]; 0.125 mg/L (≈ 0.249 µM) in [3] (setting [28]); 0.03 mg/L (≈ 0.0597 µM) in assay [4]; 8 mg/L (≈ 15.9 µM) in assay [5] (setting [29]); 8 mg/L (≈ 15.9 µM) in assay [6] (setting [30]); 0.06 mg/L (≈ 0.119 µM) in assay [7]. For the same compound, the MIC was 0.06 mg/L (≈ 0.119 µM) in [8] (setting [31]); 8 mg/L (≈ 15.9 µM) in assay [9] (setting [32]); 0.03 mg/L (≈ 0.0597 µM) in assay [11] (setting [30]); 4 mg/L (≈ 7.96 µM) in assay [12] (setting [29]); 2 mg/L (≈ 3.98 µM) in assay [15] (setting [27]); > 128 mg/L in assay [17]. The MIC stood at 0.125 mg/L (≈ 0.249 µM) in assay [18] and 1 mg/L (≈ 1.99 µM) in assay [20] (setting [27]).
For the compound `CO/N=C(\C(=O)N[C@@H]1C(=O)N2C(C(=O)[O-])=C(C[n+]3cccc(CC(=O)O)c3)CS[C@H]12)c1csc(N)n1` (stereo in doubt; 14), the MIC in [1] was determined as 0.015 mg/L (≈ 0.0282 µM); in assay [2] it was 1 mg/L (≈ 1.88 µM); in assay [3], 0.125 mg/L (≈ 0.235 µM); in [4], 0.015 mg/L (≈ 0.0282 µM); in assay [5], 8 mg/L (≈ 15 µM); in assay [6], 16 mg/L (≈ 30 µM). The MIC came out at 0.06 mg/L (≈ 0.113 µM) in assay [7]; 0.06 mg/L (≈ 0.113 µM) in assay [8]; 16 mg/L (≈ 30 µM) in assay [9]; 0.03 mg/L (≈ 0.0563 µM) in assay [11]; 2 mg/L (≈ 3.76 µM) in assay [12]; 2 mg/L (≈ 3.76 µM) in assay [15]. Besides, the MIC in assay [16] was 0.06 mg/L (≈ 0.113 µM); in [17] it was > 128 mg/L; in assay [18], 0.25 mg/L (≈ 0.469 µM); in assay [19], 8 mg/L (≈ 15 µM); in assay [20], 1 mg/L (≈ 1.88 µM). The ED50 in assay [10] turned out to be 1.4 mg/kg; in [13], 20 mg/kg; in assay [14], 0.09 mg/kg.
On to `CO/N=C(\C(=O)N[C@@H]1C(=O)N2C(C(=O)[O-])=C(C[n+]3ccc4c(c3)ncn4C)CS[C@H]12)c1csc(N)n1`, for which the MIC was 0.015 mg/L (≈ 0.0284 µM) in [1]; 0.008 mg/L (≈ 0.0151 µM) in assay [4]; 4 mg/L (≈ 7.57 µM) in assay [5] (setting [29]); 8 mg/L (≈ 15.1 µM) in [6] (setting [30]); 0.015 mg/L (≈ 0.0284 µM) in assay [7]; 0.015 mg/L (≈ 0.0284 µM) in assay [8] (setting [31]). Also, the MIC in assay [9] (setting [32]) came out at 8 mg/L (≈ 15.1 µM); in [11] (setting [30]) it was 0.015 mg/L (≈ 0.0284 µM); in [12] (setting [29]) it was 1 mg/L (≈ 1.89 µM); in assay [15] (setting [27]), 16 mg/L (≈ 30.3 µM); in assay [17], 128 mg/L (≈ 242 µM); in [20] (setting [27]) it was 2 mg/L (≈ 3.78 µM). In assay [26], this compound yielded an RAP of 1.
